Measurements pooled from the literature.
lecA: PA-I galactophilic lectin (lecA, Pseudomonas aeruginosa, UniProt Q05097)
Chymotrypsinogen A: Chymotrypsinogen A (Bos taurus, UniProt P00766)

| SMILES | target | read-out | mode | method | pH | Ki |
| --- | --- | --- | --- | --- | --- | --- |
| [N-]=[N+]=NCCCCC(=O)Nc1ccc(S[C@@H]2O[C@H](CO)[C@H](O)[C@H](O)[C@H]2O)cc1 | lecA | ligand displacement | – | FP | – | 3.67 µM |
| CCn1c(-c2nc3cc(C(=O)N4CCC[C@@H](N)C4)cc(OC)c3n2C)cc2cccnc21 | Protein-arginine deiminase type-3 (PADI3, Homo sapiens, UniProt Q9ULW8) | enzyme activity | inhibitor | – | – | 925 µM |
| [N-]=[N+]=NCCCC(=O)Nc1ccc(S[C@@H]2O[C@H](CO)[C@H](O)[C@H](O)[C@H]2O)cc1 | lecA | ligand displacement | – | FP | – | 4.01 µM |
| CCCC[C@H](NC(=O)[C@H](CCCCN)NC(=O)[C@H](CO)NC(=O)[C@H](CO)NC(=O)OCc1ccccc1)C(=O)N[C@@H](CCCBr)B(O)O | Chymotrypsinogen A | enzyme activity | inhibitor | fluorescence | – | 0.197 µM |
| OCC(F)(F)F | ADH1 (Saccharomyces cerevisiae, UniProt P00330, W83R) | enzyme activity | inhibitor | – | – | 980 µM |
| CCCC[C@H](NC(=O)[C@H](CCC(N)=O)NC(=O)[C@H](CO)NC(=O)[C@H](CO)NC(=O)CCCCCN)C(=O)N[C@@H](CC(C)C)B(O)O | Chymotrypsinogen A | enzyme activity | inhibitor | fluorescence | – | 0.138 µM |
| NC(=O)C1=CN([C@@H]2O[C@H](COP(=O)(O)OP(=O)(O)OC[C@H]3O[C@@H](n4cnc5c(N)ncnc54)[C@H](O)[C@@H]3O)[C@@H](O)[C@H]2O)C=CC1 | ADH1 (Saccharomyces cerevisiae, UniProt P00330, H49E) | enzyme activity | inhibitor | – | – | 12 µM |
| O=C(CCCn1cc(CN2CCN(c3cc4c(cc3F)c(=O)c(C(=O)O)cn4C3CC3)CC2)nn1)Nc1ccc(S[C@@H]2O[C@H](CO)[C@H](O)[C@H](O)[C@H]2O)cc1 | lecA | ligand displacement | – | FP | – | 3 µM |
| NC(=O)C1=CN([C@@H]2O[C@H](COP(=O)(O)OP(=O)(O)OC[C@H]3O[C@@H](n4cnc5c(N)ncnc54)[C@H](O)[C@@H]3O)[C@@H](O)[C@H]2O)C=CC1 | ADH1 (Saccharomyces cerevisiae, UniProt P00330, W55R) | enzyme activity | inhibitor | – | – | 570 µM |
| CCCC[C@H](NC(=O)[C@H](CCC(N)=O)NC(=O)[C@H](CO)NC(=O)[C@H](Cc1ccccc1)NC(=O)CCCCCN)C(=O)N[C@@H](Cc1ccccc1)B(O)O | Chymotrypsinogen A | enzyme activity | inhibitor | fluorescence | – | 0.000135 µM |
| c1cc2c(cc1C1CCCCC1)c1c3n2CCNC3CCC1 (stereo not shown) | Amine oxidase [flavin-containing] A (Maoa, Rattus norvegicus, UniProt P21396) | enzyme activity | inhibitor | – | pH 7.5 | 3.6 µM |
| CCCC[C@H](NC(=O)[C@H](CCC(N)=O)NC(=O)[C@H](CO)NC(=O)CCCCCN)C(=O)N[C@@H](Cc1ccccc1)B(O)O | Chymotrypsinogen A | enzyme activity | inhibitor | fluorescence | – | 0.00377 µM |
| [N-]=[N+]=NCCC(=O)Nc1ccc(S[C@@H]2O[C@H](CO)[C@H](O)[C@H](O)[C@H]2O)cc1 | lecA | ligand displacement | – | FP | – | 3.96 µM |
